Measured values reported in ChEMBL document CHEMBL1152892, “Synthesis and biological evaluation of 3,6-disubstituted [1,2,4]triazolo[3,4-b][1,3,4]thiadiazole derivatives as a novel class of potential anti-tumor agents” (Eur J Med Chem, 2009).
Active and inactive are the calls of the source. The rule behind the calls is not given here.

Legend:
[1] = Inhibition of CDK4/Cyclin D
[2] = biological target: Cyclin-dependent kinase 2 (Homo sapiens, UniProt P24941); experiment: Inhibition of CDK2/Cyclin A
[3] = biological target: Cyclin-dependent kinase 1/cyclin B1 (Homo sapiens, UniProt P06493); experiment: Inhibition of CDK1/Cyclin B; format: protein-complex assay
Sequence of Cyclin-dependent kinase 1/cyclin B1 (P06493 whole entry): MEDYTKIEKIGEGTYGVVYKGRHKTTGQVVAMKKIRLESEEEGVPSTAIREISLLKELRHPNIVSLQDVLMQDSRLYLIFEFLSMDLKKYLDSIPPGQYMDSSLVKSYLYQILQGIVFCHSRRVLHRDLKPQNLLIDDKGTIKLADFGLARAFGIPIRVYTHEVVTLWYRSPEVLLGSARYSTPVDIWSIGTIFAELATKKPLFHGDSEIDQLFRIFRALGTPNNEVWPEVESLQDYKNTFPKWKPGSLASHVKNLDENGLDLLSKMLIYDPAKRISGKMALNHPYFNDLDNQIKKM
Sequence of Cyclin-dependent kinase 1/cyclin B1 (P14635 whole entry, further chain): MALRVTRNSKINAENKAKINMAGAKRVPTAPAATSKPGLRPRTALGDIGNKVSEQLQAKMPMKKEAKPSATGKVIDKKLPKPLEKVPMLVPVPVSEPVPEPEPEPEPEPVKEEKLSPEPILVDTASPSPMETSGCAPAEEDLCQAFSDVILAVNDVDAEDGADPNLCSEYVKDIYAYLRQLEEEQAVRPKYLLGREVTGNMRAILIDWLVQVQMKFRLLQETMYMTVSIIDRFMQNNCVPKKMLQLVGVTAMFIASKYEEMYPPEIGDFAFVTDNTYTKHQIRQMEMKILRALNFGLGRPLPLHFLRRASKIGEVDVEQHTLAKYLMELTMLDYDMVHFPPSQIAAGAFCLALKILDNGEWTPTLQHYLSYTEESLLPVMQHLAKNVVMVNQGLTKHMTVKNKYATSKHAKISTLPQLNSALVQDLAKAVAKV

SF-268 = experiment: Cytotoxicity against human SF268 cells after 48 hrs by sulforhodamine B assay; format: functional
Procedure, shortened: (§1)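 NCI human tumor panel. Cells in RPMI 1640 with 5% FBS and 2 mM L-glutamine, 5000–40,000 cells/well by growth characteristics, 24 h preincubation at 37 °C. Compound added at time zero at five 10-fold dilutions, top concentration agent-dependent. Incubated 48 h (5% CO2, 100% humidity), then sulforhodamine B stain and plate-reader OD. GI50 and TGI are the concentrations giving 50% and total growth inhibition, in µM.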

HCC 2998 = experiment: Cytotoxicity against human HCC2998 cells after 48 hrs by sulforhodamine B assay; format: functional; procedure, shortened: as §1
CAKI-1 = experiment: Cytotoxicity against human Caki1 cells after 48 hrs by sulforhodamine B assay; format: functional; procedure, shortened: as §1
HCT-116 [4] = experiment: Antitumor activity against human HCT116 cells xenografted in nude mouse; format: functional, cell-based
NCI-H322M = experiment: Cytotoxicity against human NCI-H322M cells after 48 hrs by sulforhodamine B assay; format: functional; procedure, shortened: as §1
TK-10 = experiment: Cytotoxicity against human TK10 cells after 48 hrs by sulforhodamine B assay; format: functional; conditions: TK-10, 48 h; procedure, shortened: as §1
HOP-92 = experiment: Cytotoxicity against human HOP92 cells after 48 hrs by sulforhodamine B assay; format: functional; conditions: HOP-92, 48 h; procedure, shortened: as §1
UACC-62 = experiment: Cytotoxicity against human UACC62 cells after 48 hrs by sulforhodamine B assay; format: functional; procedure, shortened: as §1
HCT-15 = experiment: Cytotoxicity against human HCT15 cells after 48 hrs by sulforhodamine B assay; format: functional; conditions: HCT-15, 48 h; procedure, shortened: as §1
RPMI8266 = experiment: (§2) Cytotoxicity against human […] cells after 48 hrs by sulforhodamine B assay; format: functional; procedure, shortened: as §1
BT-549 = experiment: Cytotoxicity against human BT549 cells after 48 hrs by sulforhodamine B assay; format: functional; procedure, shortened: as §1
SNB-75 = experiment: Cytotoxicity against human SNB75 cells after 48 hrs by sulforhodamine B assay; format: functional; procedure, shortened: as §1
HOP-62 = experiment: Cytotoxicity against human HOP62 cells after 48 hrs by sulforhodamine B assay; format: functional; procedure, shortened: as §1
OVCAR-3 = experiment: Cytotoxicity against human OVCAR-3 cells after 48 hrs by sulforhodamine B assay; format: functional; procedure, shortened: as §1
LOX IMVI = experiment: Cytotoxicity against human LOXIMVI cells after 48 hrs by sulforhodamine B assay; format: functional; procedure, shortened: as §1
MCF7 [5] = experiment: Cytotoxicity against human MCF7 cells after 48 hrs by sulforhodamine B assay; format: functional; conditions: MCF7, 48 h; procedure, shortened: as §1
KM12 = experiment: Cytotoxicity against human KM12 cells after 48 hrs by sulforhodamine B assay; format: functional; conditions: KM12, 48 h; procedure, shortened: as §1
SR = experiment: Cytotoxicity against human SR cells after 48 hrs by sulforhodamine B assay; format: functional; procedure, shortened: as §1
ACHN = experiment: Cytotoxicity against human ACHN cells after 48 hrs by sulforhodamine B assay; format: functional; procedure, shortened: as §1
SF-539 = experiment: Cytotoxicity against human SF539 cells after 48 hrs by sulforhodamine B assay; format: functional; conditions: SF-539, 48 h; procedure, shortened: as §1
A498 = experiment: Cytotoxicity against human A498 cells after 48 hrs by sulforhodamine B assay; format: functional; procedure, shortened: as §1
MCF7 [6] = experiment: Antitumor activity against human MCF7 cells assessed as cell growth at 10 uM after 48 hrs by sulforhodamine B assay; format: functional; conditions: MCF7, 48 h, read-out: Activity
Procedure, shortened: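 NCI primary screen, single concentration 10^-5 M against MCF7, NCI-H460 and SF-268. Cells in RPMI 1640 with 5% FBS and 2 mM L-glutamine, seeded at 5000–40,000 cells/well by cell type, preincubated 24 h at 37 °C. Compound added at time zero, then 48 h incubation (5% CO2, 100% humidity). Growth read by sulforhodamine B optical density, reported as growth percentage.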

[7] = Cytotoxicity against human Hs 578T cells after 48 hrs by sulforhodamine B assay; format: functional; procedure, shortened: as §1
NCI-H226 = experiment: Cytotoxicity against human NCI-H226 cells after 48 hrs by sulforhodamine B assay; format: functional; conditions: NCI-H226, 48 h; procedure, shortened: as §1
[8] = as §2; format: functional; procedure, shortened: as §1
OVCAR-4 = experiment: Cytotoxicity against human OVCAR4 cells after 48 hrs by sulforhodamine B assay; format: functional; procedure, shortened: as §1
CCRF-CEM = experiment: Cytotoxicity against human CCRF-CEM cells after 48 hrs by sulforhodamine B assay; format: functional; procedure, shortened: as §1
HCT-116 [9] = experiment: Cytotoxicity against human HCT116 cells after 48 hrs by sulforhodamine B assay; format: functional; conditions: HCT-116, 48 h; procedure, shortened: as §1

CCSc1nn2c(Cc3ccccc3)nnc2s1
IC50 [1]: > 48 µM
IC50 [2]: 24 µM
IC50 [3]: > 120 µM

Nc1ccc(-c2nn3c(Cc4ccccc4)nnc3s2)cc1
IC50 [1]: 14 µM
IC50 [2]: > 28 µM
IC50 [3]: > 120 µM

Cc1nnc2sc(NN)nn12
IC50 [1]: > 120 µM
IC50 [2]: 11 µM
IC50 [3]: 22 µM

CCSc1nn2c(COc3ccc(Cl)cc3)nnc2s1
IC50 [1]: > 120 µM
IC50 [2]: 24 µM
IC50 [3]: > 48 µM

c1ccc(Cc2nnc3sc(SSc4nn5c(Cc6ccccc6)nnc5s4)nn23)cc1
IC50 [1]: 25 µM
IC50 [2]: 15 µM
IC50 [3]: 5.3 µM

c1ccc(CSc2nn3c(Cc4ccccc4)nnc3s2)cc1
IC50 [1]: 18 µM
IC50 [2]: > 28 µM
IC50 [3]: 25 µM

Nc1nc(O)c(Cc2nn3c(COc4ccc(Cl)cc4)nnc3s2)s1
pGI50 (SF-268): inactive
pGI50 (HCC 2998): inactive
pGI50 (CAKI-1): inactive
Activity (HCT-116 [4]): Active
GI50 (NCI-H322M): 11.2 µM
GI50 (TK-10): 45.7 µM
GI50 (HOP-92): 97.7 µM
GI50 (UACC-62; UACC-62, 48 h): 31.6 µM
GI50 (HCT-15): 0.741 µM
pGI50 (RPMI8266): inactive
pGI50 (BT-549): inactive
pGI50 (SNB-75): inactive
IC50 [1]: 3 µM
IC50 [2]: 0.18 µM
pGI50 (HOP-62): inactive
pGI50 (OVCAR-3): inactive
GI50 (LOX IMVI): 3.63 µM
GI50 (MCF7 [5]): > 100 µM
IC50 [3]: 0.91 µM
GI50 (KM12): 7.41 µM
GI50 (SR): 49 µM
GI50 (ACHN): 35.5 µM
GI50 (SF-539): 39.8 µM
GI50 (A498; A498, 48 h): 0.0537 µM
growth at 10 µM (MCF7 [6]): 0%
GI50 [7]: 31.6 µM

NNc1nn2c(COc3ccc(Cl)cc3)nnc2s1
IC50 [1]: > 120 µM
IC50 [2]: 15 µM
IC50 [3]: 28 µM

Nc1nc(O)c(Cc2nn3c(Cc4ccccc4)nnc3s2)s1
IC50 [1]: > 48 µM
IC50 [2]: 14 µM
IC50 [3]: > 120 µM

CCSc1nn2c(C)nnc2s1
IC50 [1]: 14 µM
IC50 [2]: 11 µM
IC50 [3]: > 120 µM

S=c1[nH]c(=S)c2c(Cc3nn4c(COc5ccc(Cl)cc5)nnc4s3)n[nH]c2[nH]1
IC50 [1]: > 48 µM
IC50 [2]: 37 µM
IC50 [3]: 29 µM

Nc1ccc(-c2nn3c(COc4ccc(Cl)cc4)nnc3s2)cc1
GI50 (SF-268; SF-268, 48 h): 46.8 µM
pGI50 (HCC 2998): inactive
GI50 (CAKI-1; CAKI-1, 48 h): 49 µM
Activity (HCT-116 [4]): inactive
GI50 (NCI-H226): 7.24 µM
pGI50 (NCI-H322M): inactive
GI50 (TK-10): 85.1 µM
GI50 (HOP-92): 97.7 µM
pGI50 (UACC-62): inactive
GI50 [8]: 77.6 µM
pGI50 (OVCAR-4): inactive
IC50 [1]: 2.1 µM
IC50 [2]: 0.33 µM
GI50 (HOP-62; HOP-62, 48 h): 20.4 µM
pGI50 (OVCAR-3): inactive
pGI50 (LOX IMVI): inactive
GI50 (MCF7 [5]): 40.7 µM
GI50 (CCRF-CEM): 10 µM
GI50 (HCT-116 [9]): 34.7 µM
IC50 [3]: 6.5 µM
GI50 (KM12): > 100 µM
GI50 (SR): 91.2 µM
GI50 (ACHN): 53.7 µM
GI50 (SF-539): 34.7 µM
pGI50 (A498): inactive
growth at 10 µM (MCF7 [6]): 128%
GI50 [7]: 87.1 µM
